Results from ChEMBL document CHEMBL4017491, “Phthalazino[1,2-b]quinazolinones as p53 Activators: Cell Cycle Arrest, Apoptotic Response and Bak-Bcl-xl Complex Reorganization in Bladder Cancer Cells” (J Med Chem, 2017).
pIC50: −log10 of the molar value. Calls of active or inactive are those of the source. The calls are words filed in the database; no cut-off is given here.

Tests used:
HepG2 [1] = assay: Antiproliferative activity against human HepG2 cells by MTT assay; assay type: functional, cell-based
Method in brief: (§1)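 Cell lines cultured in RPMI 1640 with 10% FBS. Viability read by MTT (5 mg/mL, 4 h at 37 °C), with formazan dissolved in DMSO and absorbance taken at 490 nm. Viability (%) = A490 treated / A490 control × 100. IC50 taken from dose-response curves, from three independent experiments each run in triplicate.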

NCI-H460 = assay: Antiproliferative activity against human NCI-H460 cells by MTT assay; assay type: functional, cell-based; method in brief: as §1
T-24 [2] = assay: Antiproliferative activity against human T24 cells by MTT assay; assay type: functional, cell-based; method in brief: as §1
HeLa = assay: Antiproliferative activity against human HeLa cells by MTT assay; assay type: functional, cell-based; method in brief: as §1
MGC-803 = assay: Antiproliferative activity against human MGC803 cells by MTT assay; assay type: functional, cell-based; method in brief: as §1
[3] = molecular target: Cellular tumor antigen p53 (Homo sapiens) (UniProt P04637); assay: Activation of p53 in human T24 cells assessed as p53 phosphorylation after 24 hrs by Western blot analysis; assay type: cell-based
Method in brief: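 T24 cells, 3 × 10^5 per well, grown to 85−95% confluence, then exposed to 0−10 μM for 24 h. Whole-cell extracts in sample buffer run on SDS-polyacrylamide gels and transferred to nitrocellulose. Blots probed with primary antibodies and AP-linked anti-rabbit IgG, detected by ECL. Blots stripped and reprobed for β-actin as loading control.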

T-24 [4] = assay: Effect on p53 expression in human T24 cells up to 10 uM after 24 hrs by Western blot analysis; assay type: functional, cell-based
Method in brief: (§2)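 T24 cells (3 × 10^5 per well) grown to 85–95% confluence, then exposed 24 h to 0–10 μM. Whole-cell extracts run on SDS-PAGE and blotted to nitrocellulose. Probed with the indicated antibodies and AP-linked anti-rabbit IgG, with ECL detection. Blots stripped and reprobed for β-actin as loading control.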

T-24 [5] = assay: Effect on p53 protein expression in human T24 cells at 10 uM after 24 hrs by Western blot analysis; assay type: functional, cell-based; method in brief: as §2
HepG2 [6] = assay: Antitumor activity against human HepG2 cells xenografted in BALB/C nude mouse assessed as tumor growth inhibition at 6 mg/kg, ip administered every 2 days for 16 days relative to control; assay type: functional; conditions: read-out: TGI
Method in brief: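 Male BALB/C nude mice, 6 weeks old, given subcutaneous flank injection of 5 × 10^6 HepG2 cells; tumors of 80−200 mm3 randomized, n = 6/group. Dosing ip every other day, vehicle 5% DMSO in saline (v/v). Tumor length and width measured three times a week, volume V = lw2/2; growth inhibition expressed versus vehicle group. Body weight also recorded.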

Escherichia coli = assay: Induction of DNA damage in Escherichia coli pBR322 DNA assessed as effect on mobility rate at 5 uM after 1 hr by DNA relaxation assay
Method in brief: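 pBR322 plasmid DNA incubated 1 h with compound over 1−10 μM in 5 mM Tris-HCl, 50 mM NaCl, pH 7.2. Samples run on 1.5% agarose gel, stained with 0.5 μg·mL−1 ethidium bromide; conformation and migration rate compared with 1% DMSO plus plasmid (negative control) and ethidium bromide plus plasmid (positive control).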

Sequence of Cellular tumor antigen p53 (Homo sapiens) (P04637 whole entry, looked up): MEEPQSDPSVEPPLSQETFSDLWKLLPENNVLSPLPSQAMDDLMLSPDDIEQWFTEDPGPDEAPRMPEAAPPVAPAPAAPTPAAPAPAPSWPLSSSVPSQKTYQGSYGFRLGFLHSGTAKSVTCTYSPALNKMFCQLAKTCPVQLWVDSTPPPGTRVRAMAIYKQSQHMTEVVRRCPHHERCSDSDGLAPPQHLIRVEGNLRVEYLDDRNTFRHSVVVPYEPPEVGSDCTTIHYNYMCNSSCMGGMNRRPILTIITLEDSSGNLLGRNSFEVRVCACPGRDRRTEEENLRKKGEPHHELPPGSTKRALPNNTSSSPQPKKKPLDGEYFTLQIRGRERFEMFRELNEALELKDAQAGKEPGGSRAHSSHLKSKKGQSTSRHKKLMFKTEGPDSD

Structure (SMILES) | pIC50 (HepG2 [1]) | pIC50 (NCI-H460) | pIC50 (T-24 [2]) | pIC50 (HeLa) | pIC50 (MGC-803) | Activity [3] | Activity (T-24 [4]) | Activity (T-24 [5]) | inhibition in vivo at 6 mg/kg (HepG2 [6]) [%] | Activity (Escherichia coli)
O=c1c2ccccc2nc2c3ccccc3c(NCCCN3CCOCC3)nn12 | 4.52 | 4.40 | 4.55 | 4.27 | 4.84 |  |  |  |  | 
CN(C)CCCNc1nn2c(=O)c3ccccc3nc2c2ccccc12 | 4.94 | 4.77 | 4.84 | 4.69 | 4.97 | Dose-dependent effect | inactive |  |  | 
Cc1ccc2nc3c4ccccc4c(N4CCN(C)CC4)nn3c(=O)c2c1 | 4.26 | 4.15 | 4.22 | 4.07 | 4.47 |  |  |  |  | 
CCOC(=O)CCNc1nn2c(=O)c3cc(Br)ccc3nc2c2ccccc12 | < 4.00 | < 4.00 | < 4.00 | < 4.00 | < 4.00 |  |  |  |  | 
COc1ccc(C2=N[C@H](c3ccc(Cl)cc3)[C@H](c3ccc(Cl)cc3)N2C(=O)N2CCNC(=O)C2)c(OC(C)C)c1 |  |  |  |  |  |  |  | inactive |  | 
O=c1c2cc(Cl)ccc2nc2c3ccccc3c(N3CCOCC3)nn12 | < 4.00 | < 4.00 | < 4.00 | < 4.00 | < 4.00 |  |  |  |  | 
CN(C)CCNc1nn2c(=O)c3cc(Cl)ccc3nc2c2ccccc12 | 5.31 | 5.29 | 5.46 | 5.25 | 5.32 |  |  |  |  | 
O=c1c2cc(F)ccc2nc2c3ccccc3c(NCCCN3CCOCC3)nn12 | 4.35 | 4.28 | 4.72 | 4.22 | 4.10 |  |  |  |  | 
O=c1c2ccccc2nc2c3ccccc3c(N3CCOCC3)nn12 | 4.03 | < 4.00 | < 4.00 | < 4.00 | < 4.00 |  |  |  |  | 
CCCCNc1nn2c(=O)c3cc(Br)ccc3nc2c2ccccc12 | < 4.00 | < 4.00 | < 4.00 | < 4.00 | < 4.00 |  |  |  |  | 
CN1CCN(c2nn3c(=O)c4cc(F)ccc4nc3c3ccccc23)CC1 | 4.28 | 4.11 | 4.46 | 4.35 | 4.58 |  |  |  |  | 
CN(C)CCNc1nn2c(=O)c3cc(F)ccc3nc2c2ccccc12 | 5.33 | 5.13 | 5.34 | 5.10 | 5.18 |  |  |  |  | 
CN(C)CCCNc1nn2c(=O)c3cc(Br)ccc3nc2c2ccccc12 | 5.66 | 5.26 | 5.49 | 5.15 | 5.47 |  |  |  |  | 
CN1CCN(c2nn3c(=O)c4ccccc4nc3c3ccccc23)CC1 | 4.40 | 4.50 | 4.47 | 4.30 | 4.35 |  |  |  |  | 
CN(C)CCNc1nn2c(=O)c3ccccc3nc2c2ccccc12 | 4.99 | 4.92 | 5.13 | 4.89 | 5.06 |  |  |  |  | 
CCOC(=O)CNc1nn2c(=O)c3cc(Br)ccc3nc2c2ccccc12 | < 4.00 | < 4.00 | < 4.00 | < 4.00 | < 4.00 |  |  |  |  | 
CC[C@@]1(O)C(=O)OCc2c1cc1n(c2=O)Cc2cc3cc(O)ccc3nc2-1 [HYDROXYCAMPTOTHECIN] | 5.26 | 5.31 | 5.26 | 4.54 | 4.82 |  |  |  | 71.6 | 
CC(C)N(CCNc1nn2c(=O)c3cc(Br)ccc3nc2c2ccccc12)C(C)C | 4.93 | 4.87 | 4.90 | 4.94 | 4.97 |  |  |  |  | 

Structure (SMILES) | pIC50 (HepG2 [1]) | pIC50 (NCI-H460) | pIC50 (T-24 [2]) | pIC50 (HeLa) | pIC50 (MGC-803) | Activity [3] | Activity (T-24 [4]) | Activity (T-24 [5]) | inhibition in vivo at 6 mg/kg (HepG2 [6]) [%] | Activity (Escherichia coli)
CN1CCN(c2nn3c(=O)c4cc(Cl)ccc4nc3c3ccccc23)CC1 | 4.24 | 4.15 | 4.51 | < 4.00 | 4.18 |  |  |  |  | 
CN(C)CCCNc1nn2c(=O)c3cc(F)ccc3nc2c2ccccc12 | 4.97 | 4.95 | 5.05 | 4.66 | 4.49 |  |  |  |  | 
Cc1ccc2nc3c4ccccc4c(NCCN(C)C)nn3c(=O)c2c1 | 5.30 | 5.24 | 5.67 | 5.47 | 5.25 |  |  |  |  | 
CCN(CC)CCNc1nn2c(=O)c3cc(Br)ccc3nc2c2ccccc12 | 5.52 | 5.30 | 4.97 | 5.06 | 5.14 |  |  |  |  | 
CN1CCN(c2nn3c(=O)c4cc(Br)ccc4nc3c3ccccc23)CC1 | 4.39 | 4.36 | 4.11 | 4.13 | 4.39 |  |  |  |  | 
CN(C)CCCNc1nn2c(=O)c3cc(Cl)ccc3nc2c2ccccc12 | 5.06 | 4.98 | 5.01 | 4.81 | 4.86 |  |  |  |  | 
Cc1ccc2nc3c4ccccc4c(N4CCOCC4)nn3c(=O)c2c1 | < 4.00 | < 4.00 | < 4.00 | < 4.00 | < 4.00 |  |  |  |  | 
O=c1c2cc(Br)ccc2nc2c3ccccc3c(NCCN3CCCC3)nn12 | 5.28 | 5.16 | 5.19 | 5.43 | 5.38 |  |  |  |  | 
Cc1ccc2nc3c4ccccc4c(NCCCN(C)C)nn3c(=O)c2c1 | 5.11 | 5.01 | 5.14 | 4.87 | 5.28 |  |  |  |  | 
Cc1ccc2nc3c4ccccc4c(NCCCN4CCOCC4)nn3c(=O)c2c1 | 4.62 | 4.67 | 5.01 | 4.62 | 4.68 |  |  |  |  | 
O=c1c2cc(F)ccc2nc2c3ccccc3c(N3CCOCC3)nn12 | < 4.00 | < 4.00 | < 4.00 | < 4.00 | < 4.00 |  |  |  |  | 
O=c1c2cc(Br)ccc2nc2c3ccccc3c(NCCCN3CCOCC3)nn12 | 4.89 | 4.82 | 5.04 | 4.76 | 5.14 |  |  |  |  | 
CC[n+]1c(-c2ccccc2)c2cc(N)ccc2c2ccc(N)cc21 |  |  |  |  |  |  |  |  |  | Active
O=c1c2cc(Br)ccc2nc2c3ccccc3c(NCCN3CCOCC3)nn12 | 4.95 | 5.11 | 4.97 | 5.06 | 5.00 |  |  |  |  | 
O=c1c2cc(Cl)ccc2nc2c3ccccc3c(NCCCN3CCOCC3)nn12 | 4.74 | 4.70 | 5.05 | 4.46 | 4.64 |  |  |  |  | 
O=c1c2cc(Br)ccc2nc2c3ccccc3c(N3CCOCC3)nn12 | < 4.00 | < 4.00 | < 4.00 | < 4.00 | < 4.00 |  |  |  |  | 
O=c1c2cc(Br)ccc2nc2c3ccccc3c(NCCN3CCCCC3)nn12 | 5.38 | 5.11 | 5.42 | 5.70 | 5.35 |  |  |  |  | 
